Results reported in ChEMBL document CHEMBL4513216, “Probing the Open Global Health Chemical Diversity Library for Multistage-Active Starting Points for Next-Generation Antimalarials” (ACS Infect Dis, 2020).

Test: Toxicity liver stage against HepG2, at 10uM
Type: cell-based
Parameters: test concentration 10 uM, cell line HepG2-A16-CD81EGFP
Conditions: human, HepG2-A16-CD81EGFP cells; read-out: INHIBITION
Outline: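 Uninfected HepG2-A16-CD81EGFP cells, 3 × 10^3 per well, 1536-well, plated on prespotted compound at 10 μM final, parasite-free screening media added to match infected plates; puromycin 10 μM positive, DMSO 0.5% negative; run in parallel with 48 h PbLuc assay at 37 °C, 5% CO2; viability by CellTiter-Glo luminescence, normalized to controls.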

First: O=C(NCCc1nncn1C1CC1)c1cc2ccccn2c1
Second: COCCNC(=O)c1cc(-c2cc[nH]n2)n2ccccc12
The cytotoxicity at 10 µM of the first is lower: -1.87% for the first, 10.4% for the second.

Compared with `CN(CC(=O)NC(C)(C#N)C1CC1)Cc1nc2ccccc2n1C` (configuration not stated), `CCOc1ccccc1CN(C)C(=O)CN1C(=O)OC[C@@H]1C(C)C` is higher in cytotoxicity at 10 µM: -3.72% for the first, -2.24% for the second.

Going from `Cc1ccc2nc(NCCN3CCOCC3)n(C)c(=O)c2c1` to `Cc1nc(CCCN2CCOCC2)n(Cc2ccc(F)cc2)n1`, the cytotoxicity at 10 µM falls from 9.26% to 1.69%.

First: COc1ccc(F)c(NCc2ccc(C(=O)N(C)C)[nH]2)c1
Second: COc1ncccc1CNC(=O)c1cc(Cl)ccn1
The cytotoxicity at 10 µM of the first is higher: 7.31% for the first, -7.51% for the second.

First: Cc1ccc(NC(=O)NC(C)C(=O)N2CCS(=O)(=O)CC2)cc1 (configuration not stated)
Second: Cc1ccc(C(=O)NC2CCN(C(=O)Nc3ccccn3)CC2)s1
The cytotoxicity at 10 µM of the first is lower: -5.1% for the first, -4.54% for the second.

First: Cc1n[nH]c(C2CN(CC(=O)NCCc3ccsc3)CCO2)n1 (configuration not stated)
Second: CC(C)c1n[nH]c(C2CN(CCc3cccs3)CCO2)n1 (configuration not stated)
The cytotoxicity at 10 µM of the first is higher: -0.524% for the first, -4.57% for the second.

First: Cc1cc(C)c2[nH]c(C(=O)NCCN3CCCC3=O)c(C)c2c1
Second: CC1=C(C(=O)NCCc2n[nH]c3c2CCCC3)C(C)NC(=O)N1 (configuration not stated)
The cytotoxicity at 10 µM of the first is higher: 2.49% for the first, -3.51% for the second.

Compared with `CC(C)c1nccc(-c2nccn2CCN(C)S(C)(=O)=O)n1`, `CCCc1nc(CN(CC)Cc2ccc(S(C)(=O)=O)cc2)no1` is lower in cytotoxicity at 10 µM: 7.53% for the first, -16.9% for the second.

Compared with `Cc1ccsc1[C@@H]1CCN(C(=O)Cc2ccc(O)cc2)C[C@H]1O`, `O=C(CCCc1ccc(F)cc1)N1C[C@@H](CN2CCOCC2)[C@@H](CO)C1` is lower in cytotoxicity at 10 µM: -2.59% for the first, -11.8% for the second.

Going from `CCC(C)N(Cc1ccsc1)C(=O)c1ccc2[nH]nnc2c1` (configuration not stated) to `CCc1nnc(CN2CCN(C(=O)c3cc4ccccc4[nH]3)CC2)o1`, the cytotoxicity at 10 µM falls from 13.3% to -0.385%.

Going from `Cn1c(Cn2ccnc2)nnc1C1CCN(C(=O)c2ccncc2)CC1` to `CCC(O)CN1CCN(C(=O)c2cccn2Cc2ccncc2)CC1` (configuration not stated), the cytotoxicity at 10 µM rises from -106% to -13%.

First: CCc1ccccc1CN1CCN(Cc2ncc[nH]2)[C@H]2CS(=O)(=O)C[C@H]21
Second: CN1CCN(C2CCN(CCOc3ccccc3F)CC2)C1=O
The cytotoxicity at 10 µM of the first is higher: 2.03% for the first, 0.174% for the second.

Going from `CN(C)CC1(O)CCCN(C(=O)Cn2nc3ccccc3n2)CC1` (configuration not stated) to `CN(C)C1CC2(CCN(C(=O)c3csnn3)CC2)c2ccccc21` (configuration not stated), the cytotoxicity at 10 µM falls from -8.14% to -138%.

Going from `CCN(C(=O)c1c(Cl)cnn1CC)C(C)C(N)=O` (configuration not stated) to `CCc1nn(C)c(Cl)c1CN(CC)Cc1cnn(CC)c1`, the cytotoxicity at 10 µM rises from -16.1% to 4.36%.

First: CCCc1nc(C(=O)NCc2cccnc2-n2cncn2)cs1
Second: OCC1CCCN1c1cc(NCc2cccc3cccnc23)ncn1 (configuration not stated)
The cytotoxicity at 10 µM of the first is lower: -148% for the first, -15.6% for the second.

Compared with `c1cncc(NCCNC2CCSCC2)c1`, `COc1ccc(Cl)cc1C(=O)NCCNc1cnccn1` is lower in cytotoxicity at 10 µM: -0.307% for the first, -8.35% for the second.

Compared with `CN1CCN(S(=O)(=O)NCC2COc3ccccc3C2)CC1` (configuration not stated), `NC(=O)C1CN(C(=O)Nc2ccccc2N2CCCCCC2)CCO1` (configuration not stated) is lower in cytotoxicity at 10 µM: -3.33% for the first, -6.31% for the second.

First: CCCn1ncnc1C(C)NC(=O)C1CCN(C(C)C)CC1 (configuration not stated)
Second: COCCOc1ccc(NC(=O)C2CC(=O)N(C(C)C)C2)cn1 (configuration not stated)
The cytotoxicity at 10 µM of the first is lower: -139% for the first, -17.6% for the second.

Compared with `O=C(NCCSc1cnn[nH]1)c1c[nH]nc1C1CCCCC1`, `CCc1nccn1CC(=O)N1C[C@@H]2CC[C@H]1CN(c1ncccn1)C2` is lower in cytotoxicity at 10 µM: -5.03% for the first, -7.9% for the second.

Going from `CC[C@H]1CN(C(=O)CCn2c(C)cccc2=O)CC[C@@]1(C)O` to `Cc1nccn1C1CCCN(C(=O)c2ccc(N(C)C)nn2)C1` (configuration not stated), the cytotoxicity at 10 µM falls from 8.51% to -17.7%.

First: O=C(O)c1cc(-c2cccnc2)cc(S(=O)(=O)N2CCCCCC2)c1
Second: O=C1CC2(CCN(Cc3ccccn3)C2)CN1c1cccnc1 (configuration not stated)
The cytotoxicity at 10 µM of the first is higher: -2.88% for the first, -8.75% for the second.

Going from `COCc1ccc(CNc2cncc(-n3cccn3)n2)cc1` to `COc1ccc(C(NCc2ccc(C#N)cc2)C2CC2)cc1` (configuration not stated), the cytotoxicity at 10 µM rises from 6% to 7.18%.

Going from `CCOc1ncccc1NC(=O)N1CCN(CC(=O)NC)CC1` to `CCCN1CCN(C(=O)Cc2nc(-c3ccco3)oc2C)CC1`, the cytotoxicity at 10 µM falls from -2.66% to -6.14%.

First: CC(Cc1ccco1)NC(=O)Nc1ccc(N(C)C)nc1 (configuration not stated)
Second: CC(C)N(C)Cc1cnc2n1CCN(Cc1cccc(F)c1)C2
The cytotoxicity at 10 µM of the first is lower: -7.22% for the first, -2.92% for the second.

First: Cc1nc(C)n(CC2CCCN2CCc2ccncc2)n1 (configuration not stated)
Second: Cc1nc(CN(C)C2CCCN(c3cccnn3)C2)oc1C (configuration not stated)
The cytotoxicity at 10 µM of the first is higher: -7.3% for the first, -12.4% for the second.

Going from `CCOCCN1CCN(Cc2csc(-c3cnn(C)c3)n2)CC1` to `O=C1CCC2(CCN(Cc3ccc(F)cc3)CC2)N1CCN1CCCC1`, the cytotoxicity at 10 µM rises from -4.95% to -4.72%.

Compared with `CC(C)CCc1nc(CNCC2CN(C)CCO2)cs1` (configuration not stated), `CCn1nnc2c1C(COCCN(C)C)CN(Cc1ccc(C)s1)C2` (configuration not stated) is higher in cytotoxicity at 10 µM: -15.2% for the first, 4.44% for the second.

First: Cc1ccc(CN[C@@H]2COC[C@H]2Cc2cc(C)no2)cc1
Second: c1csc(CN2Cc3nccn3CC(Cn3cncn3)C2)c1 (configuration not stated)
The cytotoxicity at 10 µM of the first is higher: -23.2% for the first, -136% for the second.

`NC(C(=O)N1CCSc2ccccc2C1)c1ccccc1` (configuration not stated) gave a cytotoxicity at 10 µM of 4.59%.
